Results: the M2OR odorant receptor database
Substitutions are numbered along the chain they refer to.

What was measured:
Settings in all cases: stereoisomer not certain
[1] = system: OR2M5 V105T M154T G255A
Summary of the method: (§1)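 Each receptor–molecule pair is labelled responsive or non-responsive (inactive) according to whether the original authors judged the measured signal statistically different from baseline. The data were taken from the main text and supplementary material of published papers and checked for typos and inconsistencies. Assay methods differed by source, with transient luciferase assays in mammalian cell lines being common.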

[2] = system: OR2M5 V105T S119A A156G G255A
Summary of the method: as §1

[3] = system: OR2M5 V105T
Chain of OR2M5 V105T (as listed by the source, stated change not applied): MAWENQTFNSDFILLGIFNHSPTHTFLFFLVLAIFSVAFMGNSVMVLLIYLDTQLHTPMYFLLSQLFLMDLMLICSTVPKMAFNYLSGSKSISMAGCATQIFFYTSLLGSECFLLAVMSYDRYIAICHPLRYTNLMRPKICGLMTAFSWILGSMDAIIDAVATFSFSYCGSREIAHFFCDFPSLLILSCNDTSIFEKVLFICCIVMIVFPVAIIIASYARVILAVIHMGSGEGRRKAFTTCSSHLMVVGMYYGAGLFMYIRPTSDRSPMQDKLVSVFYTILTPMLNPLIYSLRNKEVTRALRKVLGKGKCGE
Summary of the method: as §1

[4] = system: OR2M5 V198I
Chain of OR2M5 V198I (as listed by the source, stated change not applied): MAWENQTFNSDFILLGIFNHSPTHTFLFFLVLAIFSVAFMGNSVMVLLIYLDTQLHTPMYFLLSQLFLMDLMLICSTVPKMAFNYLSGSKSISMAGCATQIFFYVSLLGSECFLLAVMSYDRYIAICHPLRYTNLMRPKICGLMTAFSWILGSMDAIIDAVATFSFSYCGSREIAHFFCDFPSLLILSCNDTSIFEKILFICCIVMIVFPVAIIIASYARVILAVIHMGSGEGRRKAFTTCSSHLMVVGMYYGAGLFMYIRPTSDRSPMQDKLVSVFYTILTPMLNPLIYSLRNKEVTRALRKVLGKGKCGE
Summary of the method: as §1

[5] = target: T1, OR2S2 (Homo sapiens) (UniProt Q9NQN1)
T1 sequence (whole entry): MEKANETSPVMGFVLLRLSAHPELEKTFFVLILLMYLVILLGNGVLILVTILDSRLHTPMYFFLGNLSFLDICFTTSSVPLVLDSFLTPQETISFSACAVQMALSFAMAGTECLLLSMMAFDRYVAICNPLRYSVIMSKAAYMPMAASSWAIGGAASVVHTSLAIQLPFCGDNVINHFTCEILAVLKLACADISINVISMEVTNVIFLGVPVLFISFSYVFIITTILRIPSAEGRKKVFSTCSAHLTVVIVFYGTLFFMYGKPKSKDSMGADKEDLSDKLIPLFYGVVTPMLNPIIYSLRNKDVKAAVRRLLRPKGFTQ
Summary of the method: as §1

[6] = target: T2, OR2T1 (Homo sapiens) (UniProt O43869)
T2 sequence (whole entry): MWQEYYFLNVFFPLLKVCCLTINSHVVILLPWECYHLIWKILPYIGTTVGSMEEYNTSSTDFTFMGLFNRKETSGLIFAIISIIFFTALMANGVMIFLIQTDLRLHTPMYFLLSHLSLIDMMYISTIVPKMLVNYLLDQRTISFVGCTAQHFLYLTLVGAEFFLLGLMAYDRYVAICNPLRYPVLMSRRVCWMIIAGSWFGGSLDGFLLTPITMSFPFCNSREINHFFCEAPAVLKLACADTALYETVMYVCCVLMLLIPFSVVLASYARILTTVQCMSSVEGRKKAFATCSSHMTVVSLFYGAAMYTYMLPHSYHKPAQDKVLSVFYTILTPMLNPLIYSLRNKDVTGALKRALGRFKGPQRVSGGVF
Summary of the method: as §1

[7] = target: T3, OR2T10 (Homo sapiens) (UniProt Q8NGZ9)
T3 sequence (whole entry): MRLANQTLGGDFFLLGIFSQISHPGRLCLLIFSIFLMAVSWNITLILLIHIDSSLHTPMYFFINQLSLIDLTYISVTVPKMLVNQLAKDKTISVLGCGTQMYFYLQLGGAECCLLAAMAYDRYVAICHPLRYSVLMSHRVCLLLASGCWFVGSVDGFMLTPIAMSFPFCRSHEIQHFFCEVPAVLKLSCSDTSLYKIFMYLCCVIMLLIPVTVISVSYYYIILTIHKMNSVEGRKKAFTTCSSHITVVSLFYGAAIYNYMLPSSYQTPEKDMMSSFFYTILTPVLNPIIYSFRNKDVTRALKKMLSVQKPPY
Summary of the method: as §1

[8] = target: T4, OR2T11 (Homo sapiens) (UniProt Q8NH01)
T4 sequence (whole entry): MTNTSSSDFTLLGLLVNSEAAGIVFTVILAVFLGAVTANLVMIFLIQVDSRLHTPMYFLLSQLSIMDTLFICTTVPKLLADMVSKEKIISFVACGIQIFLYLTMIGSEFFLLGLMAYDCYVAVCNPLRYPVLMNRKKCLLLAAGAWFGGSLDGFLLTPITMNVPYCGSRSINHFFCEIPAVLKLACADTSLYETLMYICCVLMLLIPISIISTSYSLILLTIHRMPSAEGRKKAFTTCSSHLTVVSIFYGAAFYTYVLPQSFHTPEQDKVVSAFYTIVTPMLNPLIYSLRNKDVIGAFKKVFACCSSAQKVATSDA
Summary of the method: as §1

[9] = target: T5, OR2T12 (Homo sapiens) (UniProt Q8NG77)
T5 sequence (whole entry): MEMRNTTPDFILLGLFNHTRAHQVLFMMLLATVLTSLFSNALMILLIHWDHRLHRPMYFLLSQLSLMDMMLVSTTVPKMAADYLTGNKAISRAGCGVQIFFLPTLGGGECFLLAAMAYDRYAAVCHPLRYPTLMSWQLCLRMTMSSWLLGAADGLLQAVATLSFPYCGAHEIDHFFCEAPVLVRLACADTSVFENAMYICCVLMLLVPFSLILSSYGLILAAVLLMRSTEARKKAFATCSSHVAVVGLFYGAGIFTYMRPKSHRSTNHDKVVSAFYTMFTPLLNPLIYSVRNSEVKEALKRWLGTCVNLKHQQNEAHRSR
Summary of the method: as §1

[10] = target: T6, OR2T2 (Homo sapiens) (UniProt Q6IF00)
T6 sequence (whole entry): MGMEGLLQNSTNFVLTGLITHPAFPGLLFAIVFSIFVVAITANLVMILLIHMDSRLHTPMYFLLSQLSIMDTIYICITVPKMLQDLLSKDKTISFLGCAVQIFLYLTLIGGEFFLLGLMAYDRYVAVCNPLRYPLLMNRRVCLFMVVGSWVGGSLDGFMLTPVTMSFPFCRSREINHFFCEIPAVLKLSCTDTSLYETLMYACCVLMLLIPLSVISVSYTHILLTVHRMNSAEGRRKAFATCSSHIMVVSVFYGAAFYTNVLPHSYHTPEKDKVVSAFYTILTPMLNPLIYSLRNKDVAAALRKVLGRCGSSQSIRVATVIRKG
Summary of the method: as §1

[11] = target: T7, OR2T27 (Homo sapiens) (UniProt Q8NH04)
T7 sequence (whole entry): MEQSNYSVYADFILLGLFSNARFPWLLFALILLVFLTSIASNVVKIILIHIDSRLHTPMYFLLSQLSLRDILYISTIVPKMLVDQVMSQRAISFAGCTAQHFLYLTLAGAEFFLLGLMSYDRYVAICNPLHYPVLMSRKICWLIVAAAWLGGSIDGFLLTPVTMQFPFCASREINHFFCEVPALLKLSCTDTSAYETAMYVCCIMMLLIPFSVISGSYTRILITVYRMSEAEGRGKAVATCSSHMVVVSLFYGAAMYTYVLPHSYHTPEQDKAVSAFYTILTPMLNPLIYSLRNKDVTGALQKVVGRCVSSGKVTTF
Summary of the method: as §1

[12] = target: T8, OR2T29 (Homo sapiens) (UniProt Q8NH02)
T8 sequence (whole entry): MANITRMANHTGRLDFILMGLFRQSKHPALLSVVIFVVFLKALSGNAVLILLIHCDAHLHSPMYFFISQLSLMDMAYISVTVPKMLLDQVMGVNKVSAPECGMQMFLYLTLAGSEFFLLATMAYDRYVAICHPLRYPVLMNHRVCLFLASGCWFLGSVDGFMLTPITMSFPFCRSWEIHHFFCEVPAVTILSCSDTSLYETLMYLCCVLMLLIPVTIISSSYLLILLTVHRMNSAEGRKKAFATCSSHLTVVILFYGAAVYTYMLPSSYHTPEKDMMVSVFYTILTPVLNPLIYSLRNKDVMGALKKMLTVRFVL
Summary of the method: as §1

[13] = target: T9, OR2T3 (Homo sapiens) (UniProt Q8NH03)
T9 sequence (whole entry): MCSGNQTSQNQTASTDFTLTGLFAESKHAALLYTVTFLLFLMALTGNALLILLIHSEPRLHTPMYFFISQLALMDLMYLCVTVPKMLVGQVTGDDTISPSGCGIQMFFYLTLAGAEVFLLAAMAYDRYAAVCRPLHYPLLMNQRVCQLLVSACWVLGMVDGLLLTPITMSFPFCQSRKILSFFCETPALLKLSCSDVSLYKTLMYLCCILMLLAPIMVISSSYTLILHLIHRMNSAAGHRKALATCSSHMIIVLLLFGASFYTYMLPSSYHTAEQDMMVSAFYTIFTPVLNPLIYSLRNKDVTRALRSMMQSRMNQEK
Summary of the method: as §1

[14] = target: T10, OR2M7 (Homo sapiens) (UniProt Q8NG81)
T10 sequence (whole entry): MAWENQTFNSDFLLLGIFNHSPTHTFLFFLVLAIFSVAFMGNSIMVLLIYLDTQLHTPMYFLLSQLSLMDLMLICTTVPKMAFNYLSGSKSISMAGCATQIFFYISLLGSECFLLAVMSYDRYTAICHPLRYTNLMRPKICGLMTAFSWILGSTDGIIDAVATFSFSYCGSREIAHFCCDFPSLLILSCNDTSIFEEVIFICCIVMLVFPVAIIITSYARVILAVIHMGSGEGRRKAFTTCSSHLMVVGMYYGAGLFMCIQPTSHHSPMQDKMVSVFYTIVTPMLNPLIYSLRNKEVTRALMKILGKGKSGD
Summary of the method: as §1

[15] = system: T11, OR2T2 L104F L262Q
T11 sequence (whole entry): T6 sequence (whole entry) with L104F, L262Q
Summary of the method: as §1

[16] = system: T12, OR2T2 L104F
T12 sequence (whole entry): T6 sequence (whole entry) with L104F
Summary of the method: as §1

[17] = system: T13, OR2T2 Q313H
T13 sequence (whole entry): T6 sequence (whole entry) with Q313H
Summary of the method: as §1

[18] = system: T14, OR2T3 L256F
T14 sequence (whole entry): T9 sequence (whole entry) with L256F
Summary of the method: as §1

[19] = system: OR2M7
Summary of the method: as §1
Target sequence in this assay (as listed by the source): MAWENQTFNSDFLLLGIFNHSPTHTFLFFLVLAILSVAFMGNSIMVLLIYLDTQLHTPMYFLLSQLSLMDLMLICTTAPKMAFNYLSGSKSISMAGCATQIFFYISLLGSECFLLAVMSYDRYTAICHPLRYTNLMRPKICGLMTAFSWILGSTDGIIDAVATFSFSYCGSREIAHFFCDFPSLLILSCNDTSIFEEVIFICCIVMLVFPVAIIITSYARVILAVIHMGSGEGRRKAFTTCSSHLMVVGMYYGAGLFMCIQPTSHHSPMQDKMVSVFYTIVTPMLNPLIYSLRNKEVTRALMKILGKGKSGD

[20] = system: OR2M7; remark: listed apart in the source
Summary of the method: as §1
Target sequence in this assay (as listed by the source): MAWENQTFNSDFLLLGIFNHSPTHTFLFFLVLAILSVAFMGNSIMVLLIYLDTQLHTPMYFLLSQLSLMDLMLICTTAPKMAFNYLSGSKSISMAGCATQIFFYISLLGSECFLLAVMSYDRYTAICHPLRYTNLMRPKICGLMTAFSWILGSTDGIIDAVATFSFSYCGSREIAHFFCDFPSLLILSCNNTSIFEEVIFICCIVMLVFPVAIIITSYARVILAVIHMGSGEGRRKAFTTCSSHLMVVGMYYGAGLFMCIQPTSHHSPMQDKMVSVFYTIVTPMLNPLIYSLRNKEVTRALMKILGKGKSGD

Measured: odorant receptor agonist call

CCC(S)C(C)CO (centres undefined)
not listed: [14] | [15] | [16] | [17] | [18] | [19] | [20]
inactive: all other assays above

CCCCCCC=CCCC=O
not listed: [1] | [2] | [3] | [4] | [18] | [19] | [20]
inactive: all other assays above

CC(=O)OCC=C(C)C
inactive: [14]

CCC1OC(=O)C(O)=C1C (centres undefined)
not listed: [1] | [2] | [3] | [4] | [19] | [20]
inactive: all other assays above

O=C1Cc2ccccc2O1
inactive: [14]

CCOC(=O)C(C)C
inactive: [14]

CCCCCOC(=O)CCCCC
inactive: [14]

CCCCCC=O
inactive: [14]

CCCC(S)CCOC(C)=O (centres undefined)
not listed: [1] | [2] | [3] | [4] | [19] | [20]
inactive: all other assays above

CCCCCCO
inactive: [14]

CC1=NC(C)C(C)S1 (centres undefined)
not listed: [1] | [2] | [3] | [4] | [19] | [20]
inactive: all other assays above

CC(C)=CCCC(C)=CCO
active: [14] | [19]
inactive: [20] | [7]

CCCCCCCCO
inactive: [14]

Cc1cnc(C)c(C)n1
not listed: [1] | [2] | [3] | [4] | [19] | [20]
inactive: all other assays above

CCC1OC(C)=C(O)C1=O (centres undefined)
not listed: [1] | [2] | [3] | [4] | [19] | [20]
inactive: all other assays above

CC1=C(O)C(=O)C(C)O1 (centres undefined)
not listed: [1] | [2] | [3] | [4] | [19] | [20]
inactive: all other assays above

CC1=C(O)C(=O)OC1C (centres undefined)
not listed: [1] | [2] | [3] | [4] | [19] | [20]
inactive: all other assays above

CC(=O)c1c(C)c([N+](=O)[O-])c(C(C)(C)C)c([N+](=O)[O-])c1C
inactive: [14] | [5] | [6] | [7] | [8] | [9] | [10] | [11] | [12] | [13]

CC(=O)Oc1ccccc1
inactive: [14]

CC12CCC(CC1=O)C2(C)C (centres undefined)
inactive: [14]

CCCCC(S)C(C)CO (centres undefined)
inactive: [14] | [5] | [6] | [7] | [8] | [9] | [10] | [11] | [12] | [13]

CCCCCC(=O)C(C)C(C)=O (centres undefined)
inactive: [14] | [5] | [6] | [7] | [8] | [9] | [10] | [11] | [12] | [13]

O=c1ccc2ccccc2o1
inactive: [14]

CCCCCC(=O)CC
inactive: [14]

CCCC(=O)C(C)=O
inactive: [14]

CCCCCCCC(C)=O
inactive: [14]

CCCCCCCCCO
inactive: [14]

CCCCOC(=O)C(C)OC(=O)CCC (centres undefined)
inactive: [14]

CCCCCCCCCS
inactive: [14]
